Reference: ChEMBL document CHEMBL1153949, “Design, synthesis, and structure-activity relationship of substrate competitive, selective, and in vivo active triazole and thiadiazole inhibitors of the c-Jun N-terminal kinase” (J Med Chem, 2009)
The source made the active and inactive calls. No cut-off for these calls is given here.

Key:
[1] = Displacement of biotin-labeled pep-JIP11 from JNK by DELFIA assay
[2] = Displacement of biotin-labeled pep-JIP11 from JNK at 100 uM by DELFIA assay
Summary of the method: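 GST-JNK added at 10 nM final with Eu-anti-GST antibody (1.9 nM) and compound in DMSO. Incubated 1 hr at 0 °C, washed 5 times, enhancement solution added, and Eu fluorescence read after 10 min (ex 340, em 615 nm). Controls: unlabeled peptide and no-compound blanks.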

Furin = Furin (Homo sapiens, UniProt P09958); assay: Inhibition of furin
[3] = target: Mitogen-activated protein kinase 14 (Homo sapiens, UniProt Q16539); assay: Inhibition of p38alpha
[4] = Inhibition of lethal factor
[5] = target: RAC-alpha serine/threonine-protein kinase (Homo sapiens) (UniProt P31749); assay: Inhibition of AKT1 at 100 uM
Mus musculus = assay: Enhancement of insulin insensitivity in BKS.Cg-+Lepr'db/-+Lepr'db/OlaHsd db/db mouse model assessed as reduction in blood glucose levels at 25 mg/kg, ip administered 30 mins before insulin injection; format: functional, organism-based; parameters: dose 25 mg/kg
Summary of the method: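 Male db/db mice, 11 weeks old, randomized by blood glucose and fasted 6 h. Compound given at 25 mg/kg i.p., then bovine insulin 0.75 mg/kg i.p. 30 min later. Blood glucose read from tail snips with a hand-held meter at set time points; food returned at 3 h. n=6; means ± S.D.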

[6] = Selectivity for JNK over p38 alpha
[7] = Metabolic stability in rat liver microsomes at 4 uM; format: ADME, Microsome
[8] = Inhibition of TNF-alpha-stimulated JNK phosphorylation expressed in HeLa cells by time-resolved FRET assay; format: cell-based
Summary of the method: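 HeLa cells stably expressing GFP-c-Jun(1–79), seeded at 10000/well in phenol red-free Opti-MEM with 1% charcoal/dextran-treated FBS, incubated overnight. Compound pretreatment 60 min, then TNF-α 2 ng/ml for 30 min. Cells lysed in buffer containing 2 nM Tb-anti-phospho-c-Jun (Ser73) antibody and equilibrated 1 hr at room temperature. TR-FRET read at 520/490 nm; EC50 taken from the concentration series.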

[9] = Inhibition of JNK at 100 uM by time-resolved FRET assay
Summary of the method: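 LanthaScreen TR-FRET kinase assay. JNK 35 ng/mL with ATF2 substrate 400 nM and ATP 200 μM in 50 mM HEPES pH 7.5, 10 mM MgCl2, 1 mM EGTA, 0.01% Brij-35, with compound. Reaction ran 1 hr at room temperature. Terbium-labeled antibody plus EDTA added, incubated another hour, and read as the 520/495 nm emission ratio.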

Sequence of Furin (P09958 whole entry): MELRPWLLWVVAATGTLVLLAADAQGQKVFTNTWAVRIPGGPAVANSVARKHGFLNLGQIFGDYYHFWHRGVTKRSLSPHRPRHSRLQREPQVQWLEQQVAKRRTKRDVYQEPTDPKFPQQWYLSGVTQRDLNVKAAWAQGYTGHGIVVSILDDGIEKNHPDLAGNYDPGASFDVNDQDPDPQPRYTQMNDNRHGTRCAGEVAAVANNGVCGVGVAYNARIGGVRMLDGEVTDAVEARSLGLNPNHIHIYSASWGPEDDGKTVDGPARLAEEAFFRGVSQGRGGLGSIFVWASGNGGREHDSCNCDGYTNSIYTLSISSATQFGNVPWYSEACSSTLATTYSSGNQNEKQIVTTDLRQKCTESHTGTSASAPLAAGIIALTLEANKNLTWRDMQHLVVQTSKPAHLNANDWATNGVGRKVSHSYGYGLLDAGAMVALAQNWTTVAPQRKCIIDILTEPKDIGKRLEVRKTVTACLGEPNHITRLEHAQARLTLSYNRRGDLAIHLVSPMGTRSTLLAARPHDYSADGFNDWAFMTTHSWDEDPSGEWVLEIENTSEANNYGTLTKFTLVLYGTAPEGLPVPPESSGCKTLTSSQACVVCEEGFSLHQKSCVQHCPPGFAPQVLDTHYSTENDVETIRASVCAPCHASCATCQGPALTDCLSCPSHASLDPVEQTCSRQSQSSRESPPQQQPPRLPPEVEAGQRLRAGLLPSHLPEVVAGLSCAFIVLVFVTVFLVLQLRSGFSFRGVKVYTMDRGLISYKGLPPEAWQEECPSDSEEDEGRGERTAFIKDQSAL
Sequence of RAC-alpha serine/threonine-protein kinase (Homo sapiens) (P31749 whole entry): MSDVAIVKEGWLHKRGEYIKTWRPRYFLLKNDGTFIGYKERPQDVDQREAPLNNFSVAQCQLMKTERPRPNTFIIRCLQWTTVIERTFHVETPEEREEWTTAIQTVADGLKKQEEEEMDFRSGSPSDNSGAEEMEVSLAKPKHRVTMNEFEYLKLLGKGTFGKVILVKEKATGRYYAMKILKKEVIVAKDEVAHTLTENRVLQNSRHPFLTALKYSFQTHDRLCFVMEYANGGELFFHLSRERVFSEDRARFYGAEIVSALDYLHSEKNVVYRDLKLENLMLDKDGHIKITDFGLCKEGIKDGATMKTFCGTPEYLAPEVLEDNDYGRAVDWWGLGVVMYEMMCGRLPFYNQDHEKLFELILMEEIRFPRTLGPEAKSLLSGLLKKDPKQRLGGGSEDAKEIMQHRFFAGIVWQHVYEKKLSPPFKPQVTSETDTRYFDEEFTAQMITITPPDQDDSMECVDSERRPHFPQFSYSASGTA
Sequence of Mitogen-activated protein kinase 14 (Q16539 whole entry): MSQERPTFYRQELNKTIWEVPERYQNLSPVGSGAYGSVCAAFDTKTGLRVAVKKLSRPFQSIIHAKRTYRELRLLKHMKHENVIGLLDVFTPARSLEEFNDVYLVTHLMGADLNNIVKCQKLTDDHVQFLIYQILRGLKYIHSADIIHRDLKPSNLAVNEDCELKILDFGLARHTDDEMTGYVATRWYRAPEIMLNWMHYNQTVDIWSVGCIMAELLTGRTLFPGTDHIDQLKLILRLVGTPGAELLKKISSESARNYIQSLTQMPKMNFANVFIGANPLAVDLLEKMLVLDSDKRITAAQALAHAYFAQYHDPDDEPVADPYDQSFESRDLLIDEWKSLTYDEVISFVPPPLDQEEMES

**Q.** With `Nc1nnc(SCc2ccc(F)cc2)s1` as the compound, how does the IC50 [1] read?
**A.** Its IC50 is greater than 1 µM.

**Q.** With `Fc1ccc(CSc2nnc(SCc3ccc(F)cc3)s2)cc1` as the compound, how does the inhibition [2] read?
**A.** Its inhibition is “inactive”.

**Q.** With `COc1ccc(CSc2nnc(SCc3ccc(OC)cc3)s2)cc1` as the compound, how does the inhibition [2] read?
**A.** The inhibition was “inactive”.

**Q.** For `O=c1[nH]nc(Sc2ncc([N+](=O)[O-])s2)n1-c1ccc([N+](=O)[O-])cc1`, which IC50 (Furin) is on record?
**A.** Its IC50 is greater than 50 µM.

**Q.** And the IC50 [3]?
**A.** Its IC50 is greater than 100 µM.

**Q.** With `O=[N+]([O-])c1cccc(CSc2nnc(SCc3cccc([N+](=O)[O-])c3)s2)c1` as the compound, how does the inhibition [2] read?
**A.** The inhibition was “inactive”.

**Q.** With `Cn1cccc1-c1nnc(Sc2ncc([N+](=O)[O-])s2)n1-c1ccc(Cl)cc1Cl` as the compound, how does the IC50 [4] read?
**A.** Its IC50 is greater than 100 µM.

**Q.** And the IC50 (Furin)?
**A.** Its IC50 is greater than 50 µM.

**Q.** And the inhibition [5]?
**A.** The inhibition was 14%.

**Q.** And the IC50 [3]?
**A.** The IC50 was greater than 100 µM.

**Q.** With `Nc1nnc(Sc2ncc([N+](=O)[O-])s2)s1` as the compound, how does the IC50 [4] read?
**A.** The IC50 was greater than 100 µM.

**Q.** What about the Activity (Mus musculus) of the same compound?
**A.** Its Activity is “Active”.

**Q.** And the Ratio IC50 [6]?
**A.** The Ratio IC50 was 142.

**Q.** What about the half-life at 4 µM [7] of the same compound?
**A.** The half-life at 4 µM was 27 min.

**Q.** And the Activity [1]?
**A.** The Activity was “Dose-dependent effect”.

**Q.** And the EC50 [8]?
**A.** Its EC50 is 6.23 µM.

**Q.** What about the IC50 (Furin) of the same compound?
**A.** The IC50 was greater than 50 µM.

**Q.** What about the inhibition [5] of the same compound?
**A.** The inhibition was 11%.

**Q.** What about the IC50 [3] of the same compound?
**A.** The IC50 was greater than 100 µM.

**Q.** Which IC50 [4] does the source give for `O=[N+]([O-])c1ccc(-n2c(O)nnc2Sc2ncc([N+](=O)[O-])s2)cc1` here?
**A.** The IC50 was greater than 100 µM.

**Q.** And the inhibition [5]?
**A.** The inhibition was 20%.

**Q.** With `O=C(Nc1nnc(Sc2ncc([N+](=O)[O-])s2)s1)c1ccc(F)cc1` as the compound, how does the inhibition [2] read?
**A.** The inhibition was “inactive”.

**Q.** Which results are given for `CCCCSc1nnc(O)n1-c1ccccc1`?
**A.** inhibition [9]: 25%; inhibition [2]: inactive

**Q.** With `O=[N+]([O-])c1cnc(Sc2nnc(O)n2-c2ccc(F)c(F)c2)s1` as the compound, how does the inhibition [2] read?
**A.** Its inhibition is 73%.

**Q.** Which inhibition [9] does the source give for `Oc1nnc(SCc2ccccc2)n1-c1ccc2c(c1)OCCO2` here?
**A.** The inhibition was 2%.

**Q.** What about the inhibition [2] of the same compound?
**A.** The inhibition was “inactive”.

**Q.** For `CCSc1nnc(O)n1-c1ccccc1`, which inhibition [9] is on record?
**A.** The inhibition was 16%.

**Q.** What about the inhibition [2] of the same compound?
**A.** Its inhibition is “inactive”.

**Q.** What does the source list for `O=[N+]([O-])c1cnc(Sc2nnc(Sc3ncc([N+](=O)[O-])s3)s2)s1`?
**A.** IC50 [4]: > 100 µM; IC50 (Furin): > 50 µM; inhibition [5]: 27%; IC50 [3]: > 100 µM

**Q.** What does the source list for `O=[N+]([O-])c1ccc(Sc2nnc(O)n2-c2ccccc2)s1`?
**A.** inhibition [9]: 22%; inhibition [2]: 55%

**Q.** With `O=[N+]([O-])c1cnc(Sc2nnc(O)n2-c2ccc3c(c2)OCCO3)s1` as the compound, how does the IC50 [1] read?
**A.** The IC50 was 0.108 µM.

**Q.** For `O=[N+]([O-])c1ccc(CSc2nnc(SCc3ccc([N+](=O)[O-])cc3)s2)cc1`, which inhibition [2] is on record?
**A.** The inhibition was “inactive”.

**Q.** Which inhibition [2] does the source give for `c1ccc(CSc2nnc(SCc3ccccc3)s2)cc1` here?
**A.** Its inhibition is “inactive”.
